Source: PubChem BioAssay
PTK2B oligo ant – blocks oligomerization of human Pyk2 in cells. Q14289. Q293 cells, Pyk2 FERM NanoBiT luminescence; hits give low values. z-score (the deposit names both 25 µM and 10 µM). 99,000 tested, 0.83% active;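 active = Z-score of -3 or lower, scaled per plate to the spread of control and sample wells; inactive = z-score above -3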;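 also: negative z-score means lost luminescence so less FERM oligomerization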
Target sequence (Q14289 whole entry, looked up): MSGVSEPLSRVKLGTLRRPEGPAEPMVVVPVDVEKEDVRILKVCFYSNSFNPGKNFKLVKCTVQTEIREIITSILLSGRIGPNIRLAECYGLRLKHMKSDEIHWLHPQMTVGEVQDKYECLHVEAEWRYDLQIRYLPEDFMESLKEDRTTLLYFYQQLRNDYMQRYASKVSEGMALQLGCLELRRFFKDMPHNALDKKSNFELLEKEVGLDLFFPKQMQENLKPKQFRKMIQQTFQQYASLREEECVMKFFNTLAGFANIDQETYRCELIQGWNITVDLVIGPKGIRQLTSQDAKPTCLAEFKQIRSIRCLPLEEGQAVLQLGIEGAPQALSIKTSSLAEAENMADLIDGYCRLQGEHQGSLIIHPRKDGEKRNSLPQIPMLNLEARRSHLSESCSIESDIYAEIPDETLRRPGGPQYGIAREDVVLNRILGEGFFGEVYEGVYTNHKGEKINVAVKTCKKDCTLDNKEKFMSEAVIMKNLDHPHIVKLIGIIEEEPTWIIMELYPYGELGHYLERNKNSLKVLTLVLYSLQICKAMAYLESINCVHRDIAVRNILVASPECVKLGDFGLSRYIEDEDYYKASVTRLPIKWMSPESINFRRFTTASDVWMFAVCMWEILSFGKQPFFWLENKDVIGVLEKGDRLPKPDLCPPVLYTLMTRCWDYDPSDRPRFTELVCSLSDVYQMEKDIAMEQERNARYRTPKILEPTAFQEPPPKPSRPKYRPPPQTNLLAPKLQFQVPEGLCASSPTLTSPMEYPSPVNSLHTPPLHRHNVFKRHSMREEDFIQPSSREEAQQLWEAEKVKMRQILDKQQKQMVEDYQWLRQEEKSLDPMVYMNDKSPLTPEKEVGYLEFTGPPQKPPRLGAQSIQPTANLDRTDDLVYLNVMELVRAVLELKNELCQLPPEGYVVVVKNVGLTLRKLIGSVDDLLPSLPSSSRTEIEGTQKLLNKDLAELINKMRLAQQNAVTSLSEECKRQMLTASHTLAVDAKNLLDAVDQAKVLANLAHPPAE
HUVEC prolif 384 – blocks proliferation of human endothelial cells | HUVEC proliferation, CellTiter-Glo luminescence, 72 h; hits give low values | viability, % at 10 µM (by protocol) | AID 648 | 86,000 tested, 1.1% active;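 active = viability at or below 30%; inactive = viability above 30%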;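 also: 100% = median luminescence of DMSO-only cell control wells on each plate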
H69AR growth 86K – growth inhibitors of human H69AR lung tumor cells | viability, % at 10 µM | H69AR lung tumor viability, ATP luminescence, 72 h; hits give low values | 85,000 tested, 6% active;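 active = viability at or below 40%; inactive = viability above 40%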;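 also: multidrug resistant small cell line overexpressing MRP-1 efflux transporter; 100% = mean luminescence of untreated control wells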
HCT116 bCat-KO – beta-catenin-lacking colon tumor cell growth suppression. HCT116 beta-catenin knockout viability, CellTiter-Glo, 60 h; hits give low values. AID 818. viability, % at 10 µM. 140,000 tested, 1.5% active;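 active = viability at or under a set limit, the compound median less 4 SD, cut at about 6% in these data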;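 also: 0% = Hyamine 1622 control at 20 µM and 100% = untreated cell control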
HCT116 PTEN-null – growth suppressors of cells with PTEN tumor suppressor deletion; 140,000 tested, 1.2% active; AID 827; viability, % at 10 µM; HCT116 PTEN-null viability, CellTiter-Glo, 60 h; hits give low values;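 active = viability at or below a set limit, 4 SD under the median of all tested compounds, cut at about 3.7% in these data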;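 also: PTEN knockout HCT116 line with beta catenin targeted HCT116 as companion control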
Fibroblast inh – blocks proliferation of human lung fibroblasts; viability, % at 10 µM; 85,000 tested, 1.1% active; LL 47 human lung fibroblast viability, ATP luminescence; hits give low values;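 active = viability at or below 50% in the single dose screen; inactive = viability above 50%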;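 also: compound exposure lasted 72 h before the ATP readout; 100% = median luminescence of untreated cell-only wells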
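Material: human LL 47 lung fibroblast cells; quantity: 1,150 cells/well; medium: IMEM plus 15% FBS; doses: 0.1% DMSO in all compound wells; timing: overnight attachment after seeding, then 72 h compound exposure at 37 °C; detection: CellTiter-Glo luminescence; measure: % viability of median cell-only signal; controls: cell-only wells, no compound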
* hit, by the source's call; . = no result given. The entries come from a sample that favours hits as a whole.

SMILES	PTK2B oligo ant	HUVEC prolif 384	H69AR growth 86K	HCT116 bCat-KO	HCT116 PTEN-null	Fibroblast inh
CCOC(=O)CCS(=O)(=O)c1nc(-c2ccccc2)cc(C(F)(F)F)n1	0.15	28.4*	0.8*	90.2	95.6	3.0*
O=C(c1ccco1)N1CCN(CCCCOc2ccc(F)cc2)CC1	.	.	.	96.3	98.5	.
O=C(c1ccc(Cl)c(S(=O)(=O)NCc2ccccc2)c1)N1CCN(c2ccccn2)CC1	-0.96	74.5	20.6*	48.1	.	94.2
c1ccc(Cn2c(CNc3nc4ccccc4n3CCN3CCOCC3)nc3ccccc32)cc1	0.52	93.4	54.0	72.3	70.8	92.9
CN(c1ccccc1)c1nc(-n2ccnc2)nc(-n2ccnc2)n1	-0.01	83.2	31.7*	99.5	93.6	87.8
C=CCn1c(SCC(=O)NC2CCCCC2)nnc1-c1sc(N)nc1C	-0.45	95.8	107.3	91.7	101.6	104.2
COc1ccc2nc(NC(C)=O)sc2c1	0.44	108.0	104.7	88.2	93.5	97.7
Cc1[nH]c2ccccc2c1C1(O)C(=O)N(Cc2ccc3c(c2)OCO3)c2ccccc21 (stereo not given)	-0.62	80.5	13.5*	12.8	9.5	80.3
COC(=O)CCC(=O)Nc1sc(C)c(C)c1C(N)=O	-0.41	84.6	18.9*	100.4	100.6	98.4
COc1cc(OC)cc(-c2ncc3ccccn23)c1	-0.46	80.8	38.1*	75.7	83.5	97.7
CCCCN(C)C(=O)C1CCC(=O)N(c2cc(OC)c(OC)c(OC)c2)C1c1ccc(OC)cc1 (stereo not given)	0.32	111.5	102.5	0.9*	0.7*	100.8
CCCCNc1c2c3c(cccc3n(C)c1=O)C(=O)c1ccccc1-2	-2.72	52.0	15.9*	39.3	39.9	83.5
COC(=O)COc1cccc2c(=O)n(CC(=O)N3CCCc4ccccc43)ccc12	.	98.7	98.8	99.3	102.9	115.7
CCCCc1oc2ccccc2c1C(=O)c1cc(I)c(OCCN(CC)CC)c(I)c1	.	16.9*	2.1*	12.9	17.0	90.2
CC(=O)Nc1ccc(S(=O)(=O)N2CCN(c3cc(C)nc4ccccc34)CC2)cc1	-0.18	92.8	89.8	87.7	84.2	98.6
NNc1nc2c(F)cc(F)cc2s1	.	.	.	88.0	87.2	.
CC1=NN(C(=O)c2ccc(Cn3ccc([N+](=O)[O-])n3)cc2)C(O)(C(F)(F)F)C1 (stereo not given)	.	.	.	89.4	90.5	.
Cn1c(=O)c(C(=O)Nc2ccccn2)c(O)c2ccccc21	-1.52	103.4	19.2*	14.7	12.4	54.7
CC1=C(C(=O)OCCNC(=O)c2ccccc2O)C(c2ccccc2[N+](=O)[O-])C(C(=O)OCC2CCCO2)=C(C)N1 (stereo not given)	.	.	.	63.4	59.6	.
CC(=O)Nc1ccc2c(c1)C(=O)c1ccccc1C2=O	-1.32	.	.	79.3	70.5	.
CSc1n[nH]c(NCc2cccs2)n1	0.83	106.8	100.3	1.2*	78.4	105.6
COC(=O)C(NNc1ccccc1)(NC(=O)c1cccc(F)c1)C(F)(F)F (stereo not given)	1	.	.	82.9	89.3	.
C=CCn1c(SCc2csc(C)n2)nc2sc3c(c2c1=O)CCC(C)C3 (stereo not given)	-1.07	86.7	30.7*	57.6	54.9	88.3
COc1ccc2c(CC(=O)OCC(=O)c3ccc(F)cc3)coc2c1	2.26	94.7	106.0	83.3	90.8	101.9
COC(=O)c1sccc1NC(=O)CSc1nnnn1-c1ccccc1C	-2.05	86.8	67.9	65.5	82.2	109.3
SMILES	PTK2B oligo ant	HUVEC prolif 384	H69AR growth 86K	HCT116 bCat-KO	HCT116 PTEN-null	Fibroblast inh
CCOC(=O)CSc1ncnc2c1nnn2-c1ccc(F)cc1	1.03	87.1	104.5	94.0	97.5	97.2
CN1c2ccccc2C(O)=C(C(=S)Nc2ccc(Cl)cc2)S1(=O)=O	-3.19*	.	.	92.5	85.8	.
CCOC(=O)c1ccc2c(c1)nc(COc1ccccc1C#N)n2CC	.	78.3	19.8*	.	.	98.6
CC(NC(=O)c1ccc(Br)cc1)c1ccccc1 (stereo not given)	.	.	.	84.1	87.8	.
COc1cccc(-c2cc(C(=O)Nc3cc(OC)c(OC)c(OC)c3)no2)c1	-1.12	50.4	16.9*	33.0	23.9	75.5
CC1(C)SC(=S)N(/N=C/c2ccccc2)C1N(O)C(=O)Nc1ccc([N+](=O)[O-])cc1 (stereo not given)	0.68	86.5	37.3*	60.8	48.9	86.3
O=C(NCC1CCCO1)c1ccccc1 (stereo not given)	0.1	98.5	91.1	94.6	103.7	104.7
CCOC(=O)N1CCC(NC(=O)c2ccc3c(c2)N(Cc2ccc(C)cc2)CCS3)CC1	.	67.6	37.8*	70.0	78.3	75.2
Cc1cc(NCCOCCO)n2ncc(-c3ccc(Cl)cc3)c2n1	-0.74	41.4	21.7*	28.1	18.8	41.5*
Cn1c2ccccc2c(=O)c2c(=O)n(C3CCCCCC3)c(C3CCCCC3)nc21	.	.	.	5.2*	2.5*	.
COc1ccc(CCCC(=O)N/N=C/c2cccc(OC)c2O)cc1C	.	.	.	9.6	9.1	.
Cc1ccc(-c2nnc(SCC(=O)N3CCOCC3)nc2-c2ccc(C)cc2)cc1	-1.05	97.8	18.8*	49.1	59.1	97.6
Cc1cc(C)n(-c2nc(NCCC(C)C)c3c4c(sc3n2)COC(C)(C)C4)n1	-0.9	12.9*	1.6*	3.6*	4.3	86.0
Clc1ccc(-n2nnnc2-c2cnc(-c3ccncc3)nc2-c2cccs2)cc1	-1.17	75.9	9.8*	61.1	7.6	92.4
Cc1ccc2c(c1)c1c3n2CCN(C(=O)CN2CCN(C)CC2)C3CCC1 (stereo not given)	0.43	22.8*	92.0	1.0*	0.8*	62.9
Cc1ccc2nc(SCC(=O)Nc3ccccc3N3CCOCC3)c(C#N)cc2c1	-0.71	44.4	23.8*	57.5	58.4	95.0
O=C(NC(=S)Nc1ccc2c(c1)OCO2)c1ccc(Cl)cc1	.	.	.	0.2*	64.0	.
CCCN1C(=O)/C(=C2\SC(N3CCCCC3)=NC2=O)c2ccccc21	-2.26	89.3	19.2*	65.0	62.1	.
CCCOC(=O)c1ccc(Nc2nc(C)cc(=O)[nH]2)cc1	0.33	93.7	17.1*	94.4	94.5	106.3
O=C(Nc1ccc2c(c1)OCO2)NC1(C(F)(F)F)Oc2ccccc2O1	0.44	79.5	26.4*	75.3	87.0	92.8
CCCCn1c2nc3ccccc3nc2c2c(=O)n(C(C)CC)cnc21 (stereo not given)	-3.08*	82.6	56.7	86.6	82.7	100.8
Cc1ccc(C(=O)/C=C\C(=O)c2ccc(C)cc2)cc1	.	.	.	1.7*	1.8*	.
CCOC(=O)Cc1csc(NC(=O)c2ccc3c(c2)OCO3)n1	0.44	103.9	87.6	93.1	99.2	104.5
CCOC(=O)c1nc(-c2ccc(OC)c(OC)c2)cnc1C#N	.	.	.	83.7	95.2	.
CC(C)(C)c1cc(N)on1	1.22	.	.	94.1	92.6	.
CCOc1ccc(NC(=O)CC(c2ccccc2)c2ccc(F)cc2)cc1 (stereo not given)	.	.	.	83.3	86.6	.
Cc1nn2c(-c3ccncc3)nnc2c2ccccc12	0.36	.	.	89.0	95.4	.
